According to ChEMBL document CHEMBL3112533, “Synthesis of novel, peptidic kinase inhibitors with cytostatic/cytotoxic activity” (Bioorg Med Chem, 2014):
Active and inactive are the calls of the source. The calls are words filed in the database; no cut-off is given here.

Tests used:
Homo sapiens = species: Homo sapiens; assay: Inhibition of MEK/ERK1 (unknown origin) using MBP/[gamma-32P]ATP as substrate after 10 mins by scintillation counting
In short: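 Compound at 10–150 μM in MOPS pH 7.2 buffer with β-glycerophosphate, EGTA, orthovanadate and DTT. [γ-32P]ATP at 10 μCi/reaction, 10 min at 30°C. Phosphorylated MBP was captured on P81 paper and counted by scintillation. Run in quadruplicate and given as % of no-compound control.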

NIH3T3 = assay: Cytotoxicity against mouse NIH/3T3 cells by crystal violet assay; type: cell-based
In short: (§1)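 Parental NIH-3T3 fibroblasts and Ha-Ras-transfected RAS-3T3 cells were grown in DMEM with 10% FBS, […] and antibiotic-antimycotic at 37°C in 5% CO2. Growth retardation/cytotoxicity was read by crystal violet staining. Compounds came from 10 mM DMSO stocks.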

[1] = Cytotoxicity against mouse RAS-3T3 cells by crystal violet assay; type: functional, cell-based; conditions: NIH3T3; in short: as §1
[2] = target: ALK tyrosine kinase receptor (Homo sapiens) (UniProt Q9UM73); assay: Inhibition of ALK (unknown origin) at 10 uM
In short: (§2)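 ADP-Glo luminescent kinase assay. Inhibitor at 10 μM was preincubated with kinase (1 ng) for 10 min at 25°C. Substrate (10–60 μM) and ATP (25 μM) were then added and the mix incubated 1 h at 24°C. ADP-Glo reagent was added for 40 min, then detection reagent for 30 min, and luminescence was read. Activity is given as % of uninhibited kinase. Mean ± SD of 2 independent experiments.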

[3] = target: Tyrosine-protein kinase JAK2 (Homo sapiens) (UniProt O60674); assay: Inhibition of JAK2 (unknown origin) at 10 uM; in short: as §2
[4] = target: Tyrosine-protein kinase BTK (Homo sapiens) (UniProt Q06187); assay: Inhibition of BTK (unknown origin) at 10 uM; in short: as §2
[5] = target: Epidermal growth factor receptor (Homo sapiens) (UniProt P00533); assay: Inhibition of EGFR (unknown origin) at 10 uM; in short: as §2
[6] = target: Mitogen-activated protein kinase 3 (Homo sapiens) (UniProt P27361); assay: Inhibition of activated ERK1 (unknown origin) using […] as substrate
In short: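 Activated pERK1 (20 ng) with MBP (20 μg) and compound at final 0.05–5 μM. Non-radioactive ATP at 0.2 μM. Residual ATP was measured by luciferase luminescence, and relative activity was derived from ATP consumption versus compound-free control. Mean ± SD from 3 independent experiments.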

[7] = target: Receptor-type tyrosine-protein kinase FLT3 (Homo sapiens) (UniProt P36888); assay: Inhibition of FLT3 (unknown origin) at 10 uM; in short: as §2
[8] = target: T1, Tyrosine-protein kinase JAK3 (Homo sapiens) (UniProt P52333); assay: Inhibition of JAK3 (unknown origin) at 10 uM; in short: as §2
T1 sequence (whole entry): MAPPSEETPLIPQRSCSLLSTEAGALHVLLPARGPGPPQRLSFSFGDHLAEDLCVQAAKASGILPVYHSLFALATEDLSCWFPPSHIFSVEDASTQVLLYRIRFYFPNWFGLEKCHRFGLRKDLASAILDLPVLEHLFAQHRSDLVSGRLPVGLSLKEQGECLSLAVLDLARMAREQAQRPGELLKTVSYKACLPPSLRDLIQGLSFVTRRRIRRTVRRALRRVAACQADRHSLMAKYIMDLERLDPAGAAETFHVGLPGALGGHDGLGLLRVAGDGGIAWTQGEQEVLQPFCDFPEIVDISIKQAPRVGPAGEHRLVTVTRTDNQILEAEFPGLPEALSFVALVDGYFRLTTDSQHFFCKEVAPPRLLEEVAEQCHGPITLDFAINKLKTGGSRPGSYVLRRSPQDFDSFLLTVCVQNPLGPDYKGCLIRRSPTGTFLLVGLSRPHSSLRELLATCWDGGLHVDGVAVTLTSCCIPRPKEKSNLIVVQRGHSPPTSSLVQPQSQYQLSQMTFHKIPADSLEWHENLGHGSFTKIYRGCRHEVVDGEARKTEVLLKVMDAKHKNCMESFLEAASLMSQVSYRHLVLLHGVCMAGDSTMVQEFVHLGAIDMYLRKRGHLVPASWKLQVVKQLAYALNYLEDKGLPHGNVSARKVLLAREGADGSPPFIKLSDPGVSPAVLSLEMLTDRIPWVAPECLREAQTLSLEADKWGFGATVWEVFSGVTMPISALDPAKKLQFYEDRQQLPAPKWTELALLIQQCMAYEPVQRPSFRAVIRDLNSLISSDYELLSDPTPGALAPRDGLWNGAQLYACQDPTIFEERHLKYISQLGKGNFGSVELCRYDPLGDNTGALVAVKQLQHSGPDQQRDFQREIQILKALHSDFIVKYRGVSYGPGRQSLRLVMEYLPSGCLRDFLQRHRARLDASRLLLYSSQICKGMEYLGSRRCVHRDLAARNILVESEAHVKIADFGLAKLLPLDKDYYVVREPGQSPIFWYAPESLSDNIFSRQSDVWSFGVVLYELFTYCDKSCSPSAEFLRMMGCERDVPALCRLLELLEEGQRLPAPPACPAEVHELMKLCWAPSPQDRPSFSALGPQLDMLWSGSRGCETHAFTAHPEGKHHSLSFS

[9] = target: Fibroblast growth factor receptor 2 (Homo sapiens) (UniProt P21802); assay: Inhibition of FGFR2 (unknown origin) at 10 uM; in short: as §2
[10] = target: Insulin-like growth factor 1 receptor (Homo sapiens) (UniProt P08069); assay: Inhibition of IGF1R (unknown origin) at 10 uM; in short: as §2
[11] = target: Vascular endothelial growth factor receptor 2 (Homo sapiens) (UniProt P35968); assay: Inhibition of KDR (unknown origin) at 10 uM; in short: as §2
[12] = target: Serine/threonine-protein kinase pim-1 (Homo sapiens) (UniProt P11309); assay: Inhibition of PIM1 (unknown origin) at 10 uM; in short: as §2
[13] = target: Platelet-derived growth factor receptor beta (Homo sapiens) (UniProt P09619); assay: Inhibition of PDGFRbeta (unknown origin) at 10 uM; in short: as §2
[14] = target: TRAF2 and NCK-interacting protein kinase (Homo sapiens) (UniProt Q9UKE5); assay: Inhibition of TNIK (unknown origin) at 10 uM; in short: as §2
[15] = target: Mitogen-activated protein kinase 3 (Homo sapiens) (UniProt P27361); assay: Competitive inhibition of activated ERK1 (unknown origin) using […] as substrate
In short: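 Activated pERK1 (20 ng) with inhibitor held at 5 μM and MBP varied from 0.2 to 200 μg per reaction. Non-radioactive ATP at 0.2 μM. Remaining ATP was measured by luciferase luminescence, and activity was taken from ATP consumption. Controls lacked inhibitor but had matching MBP amounts. Mean ± SD from 3 independent experiments.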

RAS-3T3 [16] = assay: Inhibition of MEK-mediated ERK1/2 phosphorylation in mouse RAS-3T3 cells at 40 uM by Western-blot analysis; type: cell-based
In short: (§3)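 RAS-3T3 cells were starved overnight in 2% FBS, then given 10% FBS medium with compound for 4 h. Cells were lysed in Triton X-100/Tris/EDTA/NaCl buffer with protease inhibitors. 50 μg of protein was run on 10% SDS-PAGE and blotted to nitrocellulose, with loading checked by Ponceau. Blots were probed with anti-pERK and anti-total ERK antibodies and detected by HRP chemiluminescence. Untreated cells were controls.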

[17] = target: T2, Aurora kinase A (Homo sapiens) (UniProt O14965); assay: Inhibition of aurora-A (unknown origin) at 10 uM; in short: as §2
T2 sequence (whole entry): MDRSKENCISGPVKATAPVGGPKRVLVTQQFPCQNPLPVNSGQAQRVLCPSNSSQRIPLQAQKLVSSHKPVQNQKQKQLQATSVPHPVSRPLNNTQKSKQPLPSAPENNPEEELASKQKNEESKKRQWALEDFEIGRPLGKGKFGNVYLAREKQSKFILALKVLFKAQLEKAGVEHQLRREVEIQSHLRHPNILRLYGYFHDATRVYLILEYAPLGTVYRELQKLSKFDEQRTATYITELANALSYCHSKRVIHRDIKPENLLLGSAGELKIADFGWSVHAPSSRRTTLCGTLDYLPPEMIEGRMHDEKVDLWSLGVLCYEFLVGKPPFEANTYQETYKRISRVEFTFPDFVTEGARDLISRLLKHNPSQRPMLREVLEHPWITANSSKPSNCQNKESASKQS

RAS-3T3 [18] = assay: Inhibition of MEK-mediated ERK1/2 phosphorylation in mouse RAS-3T3 cells at 40 uM by ELISA; type: cell-based
In short: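 RAS-3T3 cells were pre-starved overnight in 2% FBS, then treated with compound in 10% FBS medium for 4 h. Lysates were assayed with a pERK1/2-specific sandwich ELISA and absorbance read at 405 nm. Untreated cells were controls.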

RAS-3T3 [19] = assay: Inhibition of MEK in mouse RAS-3T3 cells assessed as effect on unphosphorylated ERK1/2 at 40 uM by Western-blot analysis; type: cell-based; in short: as §3

Sequence of Mitogen-activated protein kinase 3 (Homo sapiens) (P27361 whole entry): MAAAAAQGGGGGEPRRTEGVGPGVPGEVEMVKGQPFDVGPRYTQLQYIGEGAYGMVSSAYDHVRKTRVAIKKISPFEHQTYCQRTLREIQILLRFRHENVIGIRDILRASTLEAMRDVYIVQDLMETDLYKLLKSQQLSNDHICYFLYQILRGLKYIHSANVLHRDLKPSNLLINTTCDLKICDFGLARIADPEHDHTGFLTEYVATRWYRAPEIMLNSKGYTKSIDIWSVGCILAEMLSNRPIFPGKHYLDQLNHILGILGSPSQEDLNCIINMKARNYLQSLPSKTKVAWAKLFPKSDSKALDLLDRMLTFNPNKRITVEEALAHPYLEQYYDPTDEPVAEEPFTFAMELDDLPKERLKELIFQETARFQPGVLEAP
Sequence of Tyrosine-protein kinase BTK (Homo sapiens) (Q06187 whole entry): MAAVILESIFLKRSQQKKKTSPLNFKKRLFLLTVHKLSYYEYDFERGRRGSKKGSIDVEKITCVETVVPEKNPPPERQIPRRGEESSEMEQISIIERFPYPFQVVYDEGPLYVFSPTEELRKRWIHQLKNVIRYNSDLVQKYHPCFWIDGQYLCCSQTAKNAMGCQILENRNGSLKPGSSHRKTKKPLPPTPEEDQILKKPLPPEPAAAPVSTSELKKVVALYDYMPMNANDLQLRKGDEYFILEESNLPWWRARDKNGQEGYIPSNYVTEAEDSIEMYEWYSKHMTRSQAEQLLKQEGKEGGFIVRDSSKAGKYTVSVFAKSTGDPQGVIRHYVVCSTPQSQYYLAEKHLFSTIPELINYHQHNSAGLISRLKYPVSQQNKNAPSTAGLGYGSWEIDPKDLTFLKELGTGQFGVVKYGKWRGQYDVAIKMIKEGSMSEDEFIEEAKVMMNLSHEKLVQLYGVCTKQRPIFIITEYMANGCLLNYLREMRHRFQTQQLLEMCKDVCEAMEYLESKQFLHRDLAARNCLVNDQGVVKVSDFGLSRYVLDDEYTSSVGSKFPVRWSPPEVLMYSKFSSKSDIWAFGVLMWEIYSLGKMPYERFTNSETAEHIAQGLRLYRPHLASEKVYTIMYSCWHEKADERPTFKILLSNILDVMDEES
Sequence of Epidermal growth factor receptor (Homo sapiens) (P00533 whole entry): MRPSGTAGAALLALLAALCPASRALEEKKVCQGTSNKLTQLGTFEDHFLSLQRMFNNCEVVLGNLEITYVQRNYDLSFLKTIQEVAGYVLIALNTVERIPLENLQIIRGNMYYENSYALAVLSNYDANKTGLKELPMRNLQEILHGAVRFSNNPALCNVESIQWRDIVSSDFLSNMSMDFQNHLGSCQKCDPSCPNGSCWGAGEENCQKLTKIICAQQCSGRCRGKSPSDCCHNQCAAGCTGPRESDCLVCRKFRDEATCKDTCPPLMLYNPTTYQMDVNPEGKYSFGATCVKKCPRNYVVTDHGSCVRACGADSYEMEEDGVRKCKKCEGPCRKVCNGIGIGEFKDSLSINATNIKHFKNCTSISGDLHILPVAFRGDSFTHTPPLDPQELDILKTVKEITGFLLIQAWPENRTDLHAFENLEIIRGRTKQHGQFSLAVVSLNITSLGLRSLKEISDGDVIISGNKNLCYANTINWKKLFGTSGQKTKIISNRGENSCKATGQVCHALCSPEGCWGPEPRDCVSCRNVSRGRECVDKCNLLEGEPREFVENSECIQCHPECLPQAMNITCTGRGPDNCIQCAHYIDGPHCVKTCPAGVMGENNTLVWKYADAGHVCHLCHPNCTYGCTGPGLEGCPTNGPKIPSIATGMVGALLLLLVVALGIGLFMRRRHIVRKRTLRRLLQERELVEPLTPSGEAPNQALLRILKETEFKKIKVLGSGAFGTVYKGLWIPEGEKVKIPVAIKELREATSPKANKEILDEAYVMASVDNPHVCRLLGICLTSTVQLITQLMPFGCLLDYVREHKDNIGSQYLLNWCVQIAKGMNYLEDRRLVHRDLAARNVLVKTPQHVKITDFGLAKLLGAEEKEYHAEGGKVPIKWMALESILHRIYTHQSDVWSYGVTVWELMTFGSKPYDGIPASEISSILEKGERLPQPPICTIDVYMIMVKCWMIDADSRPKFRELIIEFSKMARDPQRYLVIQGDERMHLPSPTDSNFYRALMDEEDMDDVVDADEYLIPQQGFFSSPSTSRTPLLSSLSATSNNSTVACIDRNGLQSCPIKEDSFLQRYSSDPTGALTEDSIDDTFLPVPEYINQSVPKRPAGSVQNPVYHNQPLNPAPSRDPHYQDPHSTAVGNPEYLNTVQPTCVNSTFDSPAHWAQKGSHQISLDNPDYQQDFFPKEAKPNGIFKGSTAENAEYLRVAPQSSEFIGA
Sequence of Tyrosine-protein kinase JAK2 (Homo sapiens) (O60674 whole entry): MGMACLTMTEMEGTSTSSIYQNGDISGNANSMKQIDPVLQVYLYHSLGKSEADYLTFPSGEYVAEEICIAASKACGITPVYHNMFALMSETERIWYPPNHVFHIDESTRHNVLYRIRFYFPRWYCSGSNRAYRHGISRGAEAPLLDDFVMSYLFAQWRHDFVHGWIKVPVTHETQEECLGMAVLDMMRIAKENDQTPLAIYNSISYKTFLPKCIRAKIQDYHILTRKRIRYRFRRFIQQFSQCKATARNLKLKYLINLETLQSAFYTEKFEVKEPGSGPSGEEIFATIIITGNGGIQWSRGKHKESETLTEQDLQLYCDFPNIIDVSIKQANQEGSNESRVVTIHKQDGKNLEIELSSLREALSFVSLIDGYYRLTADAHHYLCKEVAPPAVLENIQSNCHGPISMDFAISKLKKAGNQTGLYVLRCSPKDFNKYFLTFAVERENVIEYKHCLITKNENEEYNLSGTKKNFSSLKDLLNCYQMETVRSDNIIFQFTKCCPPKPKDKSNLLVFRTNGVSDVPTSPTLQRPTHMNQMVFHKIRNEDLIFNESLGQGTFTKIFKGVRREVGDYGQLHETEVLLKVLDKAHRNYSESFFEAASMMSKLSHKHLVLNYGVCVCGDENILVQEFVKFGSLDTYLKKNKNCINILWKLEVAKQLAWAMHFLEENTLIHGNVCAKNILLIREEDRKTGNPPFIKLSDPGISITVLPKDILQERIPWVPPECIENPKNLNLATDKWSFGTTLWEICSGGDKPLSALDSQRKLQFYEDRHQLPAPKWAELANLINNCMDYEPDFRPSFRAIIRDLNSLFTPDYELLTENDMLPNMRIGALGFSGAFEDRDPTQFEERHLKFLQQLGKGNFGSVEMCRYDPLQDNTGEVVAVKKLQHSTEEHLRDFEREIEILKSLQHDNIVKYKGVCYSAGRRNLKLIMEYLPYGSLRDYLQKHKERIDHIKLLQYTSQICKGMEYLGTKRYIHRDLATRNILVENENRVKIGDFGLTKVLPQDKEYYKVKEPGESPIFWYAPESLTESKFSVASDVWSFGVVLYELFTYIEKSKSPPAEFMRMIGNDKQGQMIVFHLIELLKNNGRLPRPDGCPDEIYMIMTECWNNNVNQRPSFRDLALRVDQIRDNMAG
Sequence of Insulin-like growth factor 1 receptor (Homo sapiens) (P08069 31-736 limits assumed): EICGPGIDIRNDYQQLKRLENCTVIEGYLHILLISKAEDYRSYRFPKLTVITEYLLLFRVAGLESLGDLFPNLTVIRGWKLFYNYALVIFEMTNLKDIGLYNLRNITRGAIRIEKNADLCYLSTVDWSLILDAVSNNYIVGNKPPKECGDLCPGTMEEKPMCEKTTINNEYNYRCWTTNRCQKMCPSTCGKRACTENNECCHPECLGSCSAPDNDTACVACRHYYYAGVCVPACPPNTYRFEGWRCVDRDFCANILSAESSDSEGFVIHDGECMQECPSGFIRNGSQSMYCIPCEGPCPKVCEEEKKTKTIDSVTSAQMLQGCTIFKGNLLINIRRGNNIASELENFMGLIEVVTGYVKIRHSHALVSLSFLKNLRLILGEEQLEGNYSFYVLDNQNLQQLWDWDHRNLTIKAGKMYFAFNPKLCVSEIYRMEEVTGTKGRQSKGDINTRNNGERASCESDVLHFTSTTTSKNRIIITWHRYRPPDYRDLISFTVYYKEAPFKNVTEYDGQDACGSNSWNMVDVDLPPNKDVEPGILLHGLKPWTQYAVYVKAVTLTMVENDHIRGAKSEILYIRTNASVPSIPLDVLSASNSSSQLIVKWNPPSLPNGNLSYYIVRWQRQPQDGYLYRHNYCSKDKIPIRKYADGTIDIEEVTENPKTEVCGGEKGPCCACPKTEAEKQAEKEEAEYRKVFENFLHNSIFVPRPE
Sequence of Insulin-like growth factor 1 receptor (Homo sapiens) (P08069 741-1367 limits assumed): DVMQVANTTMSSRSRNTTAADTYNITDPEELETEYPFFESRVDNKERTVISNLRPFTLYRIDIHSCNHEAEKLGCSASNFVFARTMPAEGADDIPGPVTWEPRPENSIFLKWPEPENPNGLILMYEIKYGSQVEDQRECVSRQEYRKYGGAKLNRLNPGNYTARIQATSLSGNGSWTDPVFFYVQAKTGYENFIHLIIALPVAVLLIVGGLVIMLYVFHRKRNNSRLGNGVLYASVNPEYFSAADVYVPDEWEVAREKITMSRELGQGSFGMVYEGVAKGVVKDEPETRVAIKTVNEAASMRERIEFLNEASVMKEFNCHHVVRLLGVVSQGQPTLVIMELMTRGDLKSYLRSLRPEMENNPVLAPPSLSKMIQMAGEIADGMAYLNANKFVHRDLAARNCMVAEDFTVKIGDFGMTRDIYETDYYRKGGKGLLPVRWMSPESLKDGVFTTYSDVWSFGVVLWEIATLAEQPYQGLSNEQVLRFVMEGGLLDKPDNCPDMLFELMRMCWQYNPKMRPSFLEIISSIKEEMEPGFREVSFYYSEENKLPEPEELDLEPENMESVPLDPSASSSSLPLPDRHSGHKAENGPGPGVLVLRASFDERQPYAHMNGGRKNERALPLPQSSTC
Sequence of Serine/threonine-protein kinase pim-1 (Homo sapiens) (P11309 whole entry, looked up): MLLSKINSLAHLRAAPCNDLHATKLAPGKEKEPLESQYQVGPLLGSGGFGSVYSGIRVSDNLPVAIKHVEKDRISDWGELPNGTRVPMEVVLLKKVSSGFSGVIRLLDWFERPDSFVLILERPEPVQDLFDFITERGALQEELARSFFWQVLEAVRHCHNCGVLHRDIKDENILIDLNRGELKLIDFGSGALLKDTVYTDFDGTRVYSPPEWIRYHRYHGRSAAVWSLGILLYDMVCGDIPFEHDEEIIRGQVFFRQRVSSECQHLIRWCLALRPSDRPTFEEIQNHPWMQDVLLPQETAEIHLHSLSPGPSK

| Compound | IC50 (NIH3T3) | IC50 [1] | also measured |
| --- | --- | --- | --- |
| CCCCCCCCC[C@@H](NC(=O)CNC(=O)OCc1ccccc1)C(=O)NCc1ccc(OC)cc1 | – | – | inhibition (Homo sapiens): Active |
| CCCCCCCCC[C@H](NC(=O)CNC(=O)OCc1ccccc1)C(=O)NCc1ccc(OC)cc1 | – | – | inhibition (Homo sapiens): Active |
| CCCCCCCCCC(NC(=O)[C@H](CC(C)C)NC(=O)OCc1ccccc1)C(=O)NCc1ccc(OC)cc1 (mixture of isomers) | > 200 µM | 50 µM | – |
| CCCCCCCCCC(NC(=O)[C@H](Cc1ccccc1)NC(=O)OCc1ccccc1)C(=O)NCc1ccc(OC)cc1 (mixture of isomers) | > 200 µM | 68 µM | – |
| CCCCCCCCCC(NC(=O)[C@H](C)NC(=O)OCc1ccccc1)C(=O)NCc1ccc(OC)cc1 (mixture of isomers) | 150 µM | 55 µM | – |
| CCCCCCCCCC(C(=O)NCc1ccc(OC)cc1)N(C)C(=O)CNC(=O)OCc1ccccc1 (racemic) | 30 µM | 30 µM | – |
| CCCCCCCC(NC(=O)CNC(=O)OCc1ccccc1)C(=O)NC1CCCCC1 (racemic) | 40 µM | 30 µM | – |
| CCCCCCCC(NC(=O)CNC(=O)OCc1ccccc1)C(=O)NCc1ccccc1 (racemic) | 38 µM | 33 µM | – |
| CCCCCCCC(NC(=O)CNC(=O)OCc1ccccc1)C(=O)NCCc1ccccc1 (racemic) | 33 µM | 20 µM | – |
| CCCCCCCC(NC(=O)CNC(=O)OCc1ccccc1)C(=O)NCc1ccc(OC)cc1 (racemic) | 40 µM | 40 µM | – |
| CCCCCCCC(NC(=O)CNC(=O)OCc1ccccc1)C(=O)NCc1ccc(OC)cc1OC (racemic) | 50 µM | 40 µM | – |
| COc1ccc(CNC(=O)C(Cc2ccccc2)NC(=O)CNC(=O)OCc2ccccc2)cc1 (racemic) | > 100 µM | > 100 µM | – |
| COc1ccc(CNC(=O)C(Cc2ccc(OC)cc2)NC(=O)CNC(=O)OCc2ccccc2)cc1 (racemic) | > 100 µM | > 100 µM | – |
| COc1ccc(CNC(=O)C(CCCCCNC(=O)OC(C)(C)C)NC(=O)CNC(=O)OCc2ccccc2)cc1 (racemic) | > 100 µM | > 100 µM | – |
| COc1ccc(CNC(=O)C(NC(=O)CNC(=O)OCc2ccccc2)C2CCCCC2)cc1 (racemic) | 50 µM | 40 µM | – |
| COc1ccc(CNC(=O)C(CC(C)C)NC(=O)CNC(=O)OCc2ccccc2)cc1 (racemic) | > 100 µM | > 100 µM | – |
| CCCCCCCCCC(NC(=O)CNC(=O)OCc1ccccc1)C(=O)NCc1ccc(OC)cc1 (racemic) | 55 µM | 19 µM | inhibition (Homo sapiens): Dose-dependent effect |
| CCCCCCCCCC(NC(=O)CNC(=O)OCc1ccccc1)C(=O)NCCc1ccccc1 (racemic) | – | – | inhibition [2]: inactive; inhibition [3]: inactive; inhibition [4]: inactive; inhibition [5]: inactive; inhibition [6]: Dose-dependent effect; inhibition [7]: inactive; inhibition [8]: inactive; inhibition [9]: inactive; inhibition [10]: inactive; inhibition [11]: inactive; inhibition [12]: inactive; inhibition [13]: inactive; inhibition [14]: inactive; inhibition [15]: Active; inhibition (RAS-3T3 [16]): Active; inhibition [17]: inactive; inhibition (RAS-3T3 [18]): 90%; inhibition (RAS-3T3 [19]): inactive |
